Measurements as given in ChEMBL document CHEMBL4014301, “Design, synthesis and evaluation of 4-substituted anthra[2,1-c][1,2,5]thiadiazole-6,11-dione derivatives as novel non-camptothecin topoisomerase I inhibitors” (Bioorg Med Chem Lett, 2017).
The source made the active and inactive calls. The rule behind the calls is not given here.

Experiments:
[1] = tested on: HCT-116; experiment: Antiproliferative activity against human HCT116 cells after 72 hrs by MTT assay; format: functional, cell-based
[2] = tested on: A549; experiment: Antiproliferative activity against human A549 cells after 72 hrs by MTT assay; format: functional, cell-based
[3] = tested on: ZR-75-30; experiment: Antiproliferative activity against human ZR-7530 cells after 72 hrs by MTT assay; format: functional, cell-based
[4] = molecular target: T1, DNA topoisomerase 1 (Homo sapiens) (UniProt P11387); experiment: Inhibition of DNA topoisomerase 1 (unknown origin) assessed as reduction in supercoiled pBR322 plasmid DNA relaxation at 100 uM after 15 mins by ethidium bromide staining based agarose gel electrophoresis
T1 sequence (whole entry): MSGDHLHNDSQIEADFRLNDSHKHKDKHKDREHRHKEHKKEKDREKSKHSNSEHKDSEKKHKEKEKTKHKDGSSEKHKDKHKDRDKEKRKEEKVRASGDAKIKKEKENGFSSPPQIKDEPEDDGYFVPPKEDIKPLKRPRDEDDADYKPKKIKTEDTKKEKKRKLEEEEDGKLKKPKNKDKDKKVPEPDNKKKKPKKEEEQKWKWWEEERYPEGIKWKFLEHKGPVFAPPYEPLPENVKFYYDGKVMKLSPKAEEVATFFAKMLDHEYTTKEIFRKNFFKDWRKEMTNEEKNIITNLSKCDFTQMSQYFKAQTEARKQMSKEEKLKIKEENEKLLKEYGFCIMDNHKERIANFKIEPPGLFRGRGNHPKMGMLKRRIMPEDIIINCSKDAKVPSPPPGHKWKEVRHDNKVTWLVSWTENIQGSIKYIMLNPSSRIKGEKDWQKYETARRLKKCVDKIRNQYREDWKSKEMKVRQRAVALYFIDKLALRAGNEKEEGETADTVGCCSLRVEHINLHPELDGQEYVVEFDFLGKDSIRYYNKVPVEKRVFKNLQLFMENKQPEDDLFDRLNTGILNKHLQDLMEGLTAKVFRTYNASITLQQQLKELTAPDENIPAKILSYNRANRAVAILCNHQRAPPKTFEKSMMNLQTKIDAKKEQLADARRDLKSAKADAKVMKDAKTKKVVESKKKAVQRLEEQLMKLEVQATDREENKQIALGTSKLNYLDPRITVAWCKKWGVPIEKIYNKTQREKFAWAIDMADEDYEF
Procedure, shortened: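 Supercoiled pBR322 plasmid incubated with Top1, with or without compound at 1, 10 and 100 µM. Relaxation inhibition read from agarose gel bands.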

[5] = molecular target: T1, DNA topoisomerase 1 (Homo sapiens); experiment: Inhibition of DNA topoisomerase-1 (unknown origin) mediated DNA relaxation assessed as DNA intercalation at 100 uM using supercoiled pBR322 plasmid DNA as substrate after 60 mins by ethidium bromide staining based agarose gel electrophoresis
Procedure, shortened: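 Unwinding assay with excess Top1 acting on supercoiled pBR322 in the presence of compound at 100 µM. Ethidium bromide at 1 µg/mL used as intercalator reference. Compound removed by phenol extraction after relaxation. Nicked, relaxed and supercoiled forms resolved on gel.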

Row | IC50 ([1]; Homo sapiens, HCT-116, 72 h) [µM] | IC50 ([2]; Homo sapiens, A549, 72 h) [µM] | inhibition [4] | inhibition [5] | Structure (SMILES) | IC50 ([3]; Homo sapiens, ZR-75-30, 72 h) [µM] | IC50 ([1]; hct-116) [µM] | IC50 ([2]; a549) [µM] | IC50 ([3]; zr-75-30) [µM]
1 | 72 | > 100 | – | – | O=C1c2ccccc2C(=O)c2c1cc(NCc1ccc(C(F)(F)F)cc1)c1nsnc21 | 98 | – | – | –
2 | > 100 | > 100 | – | – | O=C1c2ccccc2C(=O)c2c1cc(S(=O)(=O)c1cccc(Cl)c1)c1nsnc21 | > 100 | – | – | –
3 | > 100 | > 100 | – | – | O=C1c2ccccc2C(=O)c2c1cc(Sc1ccc(Cl)cc1)c1nsnc21 | > 100 | – | – | –
4 | > 100 | > 100 | – | – | CC(C)c1ccc(Sc2cc3c(c4nsnc24)C(=O)c2ccccc2C3=O)cc1 | > 100 | – | – | –
5 | > 50 | > 50 | – | – | COc1ccc(S(=O)(=O)c2cc3c(c4nsnc24)C(=O)c2ccccc2C3=O)cc1 | > 50 | – | – | –
6 | 68 | > 100 | – | – | O=C1c2ccccc2C(=O)c2c1cc(N1CCCC1)c1nsnc21 | 45 | – | – | –
7 | 27 | > 100 | – | – | CC(C)c1ccc(S(=O)(=O)c2cc3c(c4nsnc24)C(=O)c2ccccc2C3=O)cc1 | 83 | – | – | –
8 | > 100 | > 100 | – | – | CC(C)(C)c1ccc(Sc2cc3c(c4nsnc24)C(=O)c2ccccc2C3=O)cc1 | > 100 | – | – | –
9 | > 100 | > 100 | Active | inactive | O=C1c2ccccc2C(=O)c2c1cc(Sc1cccs1)c1nsnc21 | > 100 | – | – | –
10 | > 100 | > 100 | – | – | O=C1c2ccccc2C(=O)c2c1cc(Sc1cccc(Cl)c1)c1nsnc21 | > 100 | – | – | –
11 | > 100 | > 100 | Active | – | O=C1c2ccccc2C(=O)c2c1cc(Sc1ccc3ccccc3c1)c1nsnc21 | > 100 | – | – | –
12 | > 100 | > 100 | – | – | O=C1c2ccccc2C(=O)c2c1cc(Sc1nc3ccccc3s1)c1nsnc21 | > 100 | – | – | –
13 | 23 | > 100 | – | – | O=C1c2ccccc2C(=O)c2c1cc(S(=O)(=O)c1ccc(F)cc1)c1nsnc21 | 36 | – | – | –
14 | 50 | > 100 | – | – | CCCCCCNc1cc2c(c3nsnc13)C(=O)c1ccccc1C2=O | 47 | – | – | –
15 | 7 | 6.7 | Active | – | CC(C)Nc1cc2c(c3nsnc13)C(=O)c1ccccc1C2=O | 3 | – | – | –
16 | 78 | > 100 | – | – | Cc1cccc(S(=O)(=O)c2cc3c(c4nsnc24)C(=O)c2ccccc2C3=O)c1 | > 100 | – | – | –
17 | > 100 | > 100 | Active | – | O=C1c2ccccc2C(=O)c2c1cc(SCc1ccccc1Cl)c1nsnc21 | > 100 | – | – | –
18 | 9.8 | > 50 | – | – | O=C1c2ccccc2C(=O)c2c1cc(Sc1ccc(F)cc1)c1nsnc21 | 20 | – | – | –
19 | 35 | > 100 | – | – | O=C1c2ccccc2C(=O)c2c1cc(S(=O)(=O)c1ccccc1)c1nsnc21 | > 100 | – | – | –
20 | 18 | 97 | – | – | O=C1c2ccccc2C(=O)c2c1cc(S(=O)(=O)c1ccc(Br)cc1)c1nsnc21 | 94 | – | – | –
21 | 24 | > 100 | – | – | O=C1c2ccccc2C(=O)c2c1cc(S(=O)(=O)c1cccc(F)c1)c1nsnc21 | > 100 | – | – | –
22 | > 100 | > 100 | – | – | O=C1c2ccccc2C(=O)c2c1cc(N1CCCCC1)c1nsnc21 | 8.1 | – | – | –
23 | 26 | > 100 | – | – | Cc1ccc(Sc2cc3c(c4nsnc24)C(=O)c2ccccc2C3=O)cc1 | 22 | – | – | –
24 | 87 | > 100 | – | – | O=C1c2ccccc2C(=O)c2c1cc(NCc1cccnc1)c1nsnc21 | 12 | – | – | –
25 | 58 | > 100 | – | – | CCC(C)Nc1cc2c(c3nsnc13)C(=O)c1ccccc1C2=O (stereo unspecified) | > 100 | – | – | –
26 | > 100 | > 100 | – | – | CCOc1cccc(S(=O)(=O)c2cc3c(c4nsnc24)C(=O)c2ccccc2C3=O)c1 | > 100 | – | – | –

Row | IC50 ([1]; Homo sapiens, HCT-116, 72 h) [µM] | IC50 ([2]; Homo sapiens, A549, 72 h) [µM] | inhibition [4] | inhibition [5] | Structure (SMILES) | IC50 ([3]; Homo sapiens, ZR-75-30, 72 h) [µM] | IC50 ([1]; hct-116) [µM] | IC50 ([2]; a549) [µM] | IC50 ([3]; zr-75-30) [µM]
27 | 6.3 | – | – | – | CCc1c2c(nc3ccc(OC(=O)N4CCC(N5CCCCC5)CC4)cc13)-c1cc3c(c(=O)n1C2)COC(=O)[C@]3(O)CC [IRINOTECAN] | 18 | – | – | –
28 | 34 | 44 | – | – | CCCCCCCNc1cc2c(c3nsnc13)C(=O)c1ccccc1C2=O | 12 | – | – | –
29 | 11 | > 100 | Active | – | O=C1c2ccccc2C(=O)c2c1cc(S(=O)(=O)Cc1ccccc1Cl)c1nsnc21 | > 100 | – | – | –
30 | > 100 | > 100 | – | – | O=C1c2ccccc2C(=O)c2c1cc(N1CCN(c3ccccn3)CC1)c1nsnc21 | > 100 | – | – | –
31 | > 100 | > 100 | – | – | O=C1c2ccccc2C(=O)c2c1cc(Sc1ccccc1)c1nsnc21 | > 100 | – | – | –
32 | 1.5 | > 100 | Active | inactive | O=C1c2ccccc2C(=O)c2c1cc(S(=O)(=O)c1cccs1)c1nsnc21 | 24 | – | – | –
33 | 54 | 31 | – | – | CCCCCCCCNc1cc2c(c3nsnc13)C(=O)c1ccccc1C2=O | 22 | – | – | –
34 | 34 | > 50 | – | – | CC(C)(C)c1ccc(S(=O)(=O)c2cc3c(c4nsnc24)C(=O)c2ccccc2C3=O)cc1 | > 50 | – | – | –
35 | > 100 | > 100 | – | – | O=C1c2ccccc2C(=O)c2c1cc(N1CCN(Cc3ccccc3)CC1)c1nsnc21 | > 100 | – | – | –
36 | 6.7 | > 100 | Active | – | O=C1c2ccccc2C(=O)c2c1cc(S(=O)(=O)c1ccc3ccccc3c1)c1nsnc21 | 23 | – | – | –
37 | > 100 | > 100 | – | – | O=C1c2ccccc2C(=O)c2c1cc(NCc1ccc(Cl)cc1)c1nsnc21 | > 100 | – | – | –
38 | > 100 | > 100 | – | – | CC(C)(C)OC(=O)N1CCN(c2cc3c(c4nsnc24)C(=O)c2ccccc2C3=O)CC1 | > 100 | – | – | –
39 | > 100 | > 100 | – | – | COc1ccc(Sc2cc3c(c4nsnc24)C(=O)c2ccccc2C3=O)cc1 | > 100 | – | – | –
40 | > 50 | > 50 | – | – | CCOc1cccc(Sc2cc3c(c4nsnc24)C(=O)c2ccccc2C3=O)c1 | > 50 | – | – | –
41 | > 100 | > 100 | – | – | CCCNc1cc2c(c3nsnc13)C(=O)c1ccccc1C2=O | > 100 | – | – | –
42 | > 100 | > 100 | – | – | O=C1c2ccccc2C(=O)c2c1cc(S(=O)(=O)c1nc3ccccc3s1)c1nsnc21 | > 100 | – | – | –
43 | > 100 | > 100 | – | – | O=C1c2ccccc2C(=O)c2c1cc(Sc1ccc(Br)cc1)c1nsnc21 | > 100 | – | – | –
44 | 100 | > 100 | – | – | CCOc1ccc(Nc2cc3c(c4nsnc24)C(=O)c2ccccc2C3=O)cc1 | 91 | – | – | –
45 | > 50 | > 50 | – | – | O=C1c2ccccc2C(=O)c2c1cc(Sc1cccc(F)c1)c1nsnc21 | > 50 | – | – | –
46 | 3.3 | 14 | Active | – | CN1CCN(c2cc3c(c4nsnc24)C(=O)c2ccccc2C3=O)CC1 | 2.7 | – | – | –
47 | 5.1 | 3.8 | – | – | O=C1c2ccccc2C(=O)c2c1cc(NC1CCCCC1)c1nsnc21 | 4.1 | – | – | –
48 | 15 | > 100 | – | – | O=C1c2ccccc2C(=O)c2c1cc(S(=O)(=O)c1ccc(Cl)cc1)c1nsnc21 | > 100 | – | – | –
49 | > 100 | > 100 | – | – | O=C1c2ccccc2C(=O)c2c1cc(SCc1ccccc1)c1nsnc21 | > 100 | – | – | –
50 | 68 | > 100 | – | – | O=C1c2ccccc2C(=O)c2c1cc(S(=O)(=O)Cc1ccccc1)c1nsnc21 | > 100 | – | – | –
51 | 21 | > 100 | – | – | Cc1cccc(Sc2cc3c(c4nsnc24)C(=O)c2ccccc2C3=O)c1 | 49 | – | – | –
52 | 1.9 | 4 | – | – | O=C1c2ccccc2C(=O)c2c1cc(NCc1ccccc1)c1nsnc21 | 4.5 | – | – | –

Row | Structure (SMILES) | IC50 ([1]; Homo sapiens, HCT-116, 72 h) [µM] | IC50 ([2]; Homo sapiens, A549, 72 h) [µM] | inhibition [4] | inhibition [5] | IC50 ([3]; Homo sapiens, ZR-75-30, 72 h) [µM] | IC50 ([1]; hct-116) [µM] | IC50 ([2]; a549) [µM] | IC50 ([3]; zr-75-30) [µM]
53 | CC[C@@]1(O)C(=O)OCc2c1cc1n(c2=O)Cc2cc3ccccc3nc2-1 [CAMPTOTHECIN] | 0.12 | – | – | – | 0.24 | – | – | –
54 | CC(C)CNc1cc2c(c3nsnc13)C(=O)c1ccccc1C2=O | – | – | Active | – | – | 6.3 | > 100 | 3.1
